Active and inactive are the calls of the source. The rule behind the calls is not given here.
Assays:
[1] = test system: Human immunodeficiency virus 1; assay: Antiviral activity against B clade X4 R5 tropic HIV1 92HT593 in HeLa H1-JC.37 cells by focal infectivity assay; type: functional, organism-based; conditions: Human immunodeficiency virus 1, 92HT593, HeLa
How it was run: (§1)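 HeLa H1-JC.37 cells were seeded at 4.5 x 10^3/well and grown overnight at 37°C. Drug was added in DMEM/0.1% FBS for 1 h. Cells then adsorbed 20–60 FFU of virus with drug for 1–2 h. FBS was raised to 10% with drug held constant, then cells were incubated 4 days. Foci were immunostained and counted as % of no-drug control. EC50 came from a regression line; ≥5 wells, ≥3 experiments.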

[2] = test system: Human immunodeficiency virus 1; assay: Antiviral activity against E clade R5 tropic HIV1 93TH078 in HeLa H1-JC.37 cells by focal infectivity assay; type: functional, organism-based; conditions: Human immunodeficiency virus 1, 93TH078, HeLa; how it was run: as §1
[3] = test system: Human immunodeficiency virus 1; assay: Antiviral activity against C clade R5 tropic HIV1 98TZ013 in HeLa H1-JC.37 cells by focal infectivity assay; type: functional, organism-based; conditions: Human immunodeficiency virus 1, 98TZ013, HeLa; how it was run: as §1
[4] = test system: Human immunodeficiency virus 1; assay: Antiviral activity against B clade X4 R5 tropic HIV1 89.6 in HeLa H1-JC.37 cells by focal infectivity assay; type: functional, organism-based; conditions: Human immunodeficiency virus 1, 89.6, HeLa; how it was run: as §1
[5] = test system: Human immunodeficiency virus 1; assay: Antiviral activity against HIV1 NL43 in PBMCs after 2 hrs by p24 antigen capture ELISA; type: functional, organism-based
How it was run: (§2)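 NL4-3 was preincubated with drug for 2 h at 37°C and diluted 400-fold in medium with 0.1% FBS. It was added to CEMx174 (5 x 10^4/well), PHA-stimulated PBMCs (1 x 10^4/well) or HeLa H1-JC.37 cells (4.5 x 10^4/well) for 2 h. Cells were washed twice by centrifugation, resuspended in 10% FBS, and cultured 4 days at 37°C. Supernatant p24 was measured by antigen-capture ELISA.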

[6] = test system: Human immunodeficiency virus 1; assay: Antiviral activity against HIV1 NL43 in HeLa H1-JC.37 cells after 2 hrs by focal infectivity assay; type: functional, organism-based
How it was run: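 NL4-3 stock (10^5 FFU/ml) was preincubated with drug (0–30 µM) for 2 h at 37°C, then diluted 400-fold in DMEM/0.1% FBS so drug fell below inhibitory levels. The mixture was added to HeLa H1-JC.37 cells for 2 h adsorption. FBS was raised to 10% and cells were incubated 4 days. Focus immunostaining followed, with five replicate wells per concentration.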

[7] = Cytotoxicity against human HeLa H1-JC.37 cells; type: cell-based
[8] = test system: Human immunodeficiency virus 1; assay: Antiviral activity against HIV1 NL43 in HeLa H1-JC.37 cells after 2 hrs by p24 antigen capture ELISA; type: functional, organism-based; how it was run: as §2
[9] = test system: Human immunodeficiency virus 1; assay: Antiviral activity against HIV1 NL43 in CEMx174 cells after 2 hrs by p24 antigen capture ELISA; type: functional, organism-based; how it was run: as §2
[10] = test system: Human immunodeficiency virus 1; assay: Antiviral activity against B clade R5 tropic HIV1 SF162 in HeLa H1-JC.37 cells by focal infectivity assay; type: functional, organism-based; conditions: Human immunodeficiency virus 1, SF162, HeLa; how it was run: as §1
[11] = test system: Human immunodeficiency virus 1; assay: Antiviral activity against B clade R5 tropic HIV1 92TH014 in HeLa H1-JC.37 cells by focal infectivity assay; type: functional, organism-based; conditions: Human immunodeficiency virus 1, 92TH014, HeLa; in the assay text read “dual tropic” for “R5 tropic”; how it was run: as §1
[12] = test system: Human immunodeficiency virus 1; assay: Binding affinity to HIV1 ogp140 at by SPR competition study in presence of gp120 MAb b12
[13] = test system: Human immunodeficiency virus 1; assay: Antiviral activity against B clade X4 tropic HIV1 NL43 in HeLa H1-JC.37 cells by focal infectivity assay; type: functional, organism-based; conditions: Human immunodeficiency virus 1, NL43, HeLa; how it was run: as §1
[14] = test system: Simian immunodeficiency virus; assay: Antiviral activity against R5 tropic SIV mac239 in HeLa H1-JC.37 cells by focal infectivity assay; type: functional, organism-based; how it was run: as §1
[15] = test system: Human immunodeficiency virus 1; assay: Antiviral activity against B clade X4 tropic HIV1 HXBc2 in HeLa H1-JC.37 cells by focal infectivity assay; type: functional, organism-based; conditions: Human immunodeficiency virus 1, HXBc2, HeLa; how it was run: as §1
[16] = test system: Human immunodeficiency virus 1; assay: Antiviral activity against C clade R5 tropic HIV1 97ZA009 in HeLa H1-JC.37 cells by focal infectivity assay; type: functional, organism-based; conditions: Human immunodeficiency virus 1, 97ZA009, HeLa; how it was run: as §1
[17] = test system: Human immunodeficiency virus 1; assay: Antiviral activity against B clade R5 tropic HIV1 BaL in HeLa H1-JC.37 cells by focal infectivity assay; type: functional, organism-based; conditions: Human immunodeficiency virus 1, BaL; how it was run: as §1
[18] = test system: Human immunodeficiency virus 1; assay: Binding affinity to HIV1 ogp140 by SPR competition study in presence of gp41 MAb F240
How it was run: (§3)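 SPR was run at 25°C in HBS-P (pH 7.4). MAbs (10 µg/ml) were captured on immobilized goat anti-human Ig. 50 nM oligomeric gp140 was preincubated 30 min with 0, 1, 5 or 10 µM drug, then injected 1 min at 20 µl/min with 2 min dissociation. Surfaces were regenerated with 146 mM H3PO4. Responses were double-referenced and normalized to MAb capture level.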

[19] = test system: Human immunodeficiency virus 1; assay: Antiviral activity against HIV1 NL43 in HeLa H1-JC.37 cells pretreated for 2 hrs before viral challenge by FIA; type: functional, organism-based
How it was run: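 HeLa H1-JC.37 cells (4.5 x 10^3/well, seeded overnight) were exposed to drug in DMEM/0.1% FBS for 2 h, then washed twice. They were infected with 20–60 FFU NL4-3 for 2 h. Volume was brought to 200 µl at 10% FBS and cells were incubated 4 days at 37°C. Readout was focus counting. A control arm added drug together with virus.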

[20] = test system: Human immunodeficiency virus 1; assay: Antiviral activity against A clade R5 tropic HIV1 92RW016 in HeLa H1-JC.37 cells by focal infectivity assay; type: functional, organism-based; conditions: Human immunodeficiency virus 1, 92RW016, HeLa; how it was run: as §1
[21] = test system: Human immunodeficiency virus 1; assay: Binding affinity to HIV1 ogp140 by SPR competition study in presence of gp41 MAb 5F3; how it was run: as §3

EC50 [1]: 340 nM
EC50 [2]: 500 nM
EC50 [3]: 190 nM
EC50 [4]: 410 nM
EC50 [10]: 400 nM
EC50 [11]: 190 nM
Activity [12]: Active
EC50 [13]: 330 nM
EC50 [14]: 1200 nM
EC50 [15]: 530 nM
EC50 [16]: 2300 nM
EC50 [17]: 850 nM
Activity [18]: Active
EC50 [20]: 700 nM
Activity [21]: Active
Compound: O=S(=O)(/C=C/c1cc(O)c(O)c(O)c1)CS(=O)(=O)/C=C/c1cc(O)c(O)c(O)c1
Activity [5]: Active
Activity [6]: Active
IC50 [7]: 170000 nM
Activity [8]: Active
Activity [9]: Active
Activity [19]: inactive
